Screening results from PubChem BioAssay.
MsrA act = bovine MsrA enzyme activators, primary screen, biochemical, absorbance, HTS; 0.3% of 360,000 active; purified bovine MsrA, absorbance read-out; activation, % at 10.6 µM; AID 602163, 2012; in the data active = activation above about 7.5%
MsrA inh = bovine MsrA enzyme inhibitors, primary screen, biochemical, absorbance, HTS | Methionine sulfoxide reductase A (Bos taurus) | inhibition, % at 15.5 µM | purified bovine MsrA, absorbance read-out | 0.75% of 360,000 active; in the data active = inhibition above about 4.5%
MC4R antagonist = MC4R antagonists of cAMP signaling, primary screen, cell-based, TR-FRET, antagonist arm of biased-ligand search; MC4R-expressing cells, MTII-stimulated cAMP, LANCE TR-FRET; inhibition, % at 6.5 µM; Melanocortin receptor 4 (Homo sapiens), P32245; 0.48% of 360,000 active;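 active = inhibition above its plate's cutoff, the mean of tested wells on that plate plus 3 SD, cut at about 29% in these data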
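System: U2OS cells stably expressing human melanocortin 4 receptor (MC4R). Reagent: Melanotan II challenge after compound preincubation. Doses: 6.5 µM. Times: 30-min compound, 1-h challenge, 1-h detection, room temperature. Measured by: TR-FRET with Eu-cAMP and labeled anti-cAMP, 671 nm. Replicates: singlicate.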
MC4R ag barr = MC4R agonists recruiting beta-arrestin, primary screen, cell-based, luminescence, agonist arm of biased-ligand search; Melanocortin receptor 4 (Homo sapiens), P32245; U2OS MC4R beta-arrestin complementation; percent of melanotan II response, DMSO zero; activation, % at 8.9 µM; 0.98% of 360,000 active; AID 540308, 2011;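 active = activation above a per-plate cutoff, the mean activation of sample wells on that plate plus 3 SD, cut at about 8% in these data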
MC4R barr conf = MC4R beta-arrestin agonists, retest, confirmation, cell-based, luminescence, U2OS. shares compounds with MC4R ag barr. U2OS MC4R beta-arrestin recruitment; scaled DMSO 0%, Melanotan II 100%. activation, % at 8.9 µM. 31% of 2,400 active;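 active = mean activation across replicates above the hit cutoff set in the earlier primary screen, cut at about 8% in these data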
MOR DOR agonist = agonists of MOR-DOR heterodimerization, counter-screen for MC4R biased agonist project, cell-based, luminescence | shares compounds with MC4R ag barr | U2OS PathHunter beta-arrestin, beta-gal luminescence; percent of deltorphin B response, DMSO zero | activation, % at 9.2 µM | 5.8% of 2,400 active;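 active = mean activation across replicates exceeds the hit threshold derived in the earlier primary screen, cut at about 18% in these data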
Target sequence (P35372 whole entry, looked up): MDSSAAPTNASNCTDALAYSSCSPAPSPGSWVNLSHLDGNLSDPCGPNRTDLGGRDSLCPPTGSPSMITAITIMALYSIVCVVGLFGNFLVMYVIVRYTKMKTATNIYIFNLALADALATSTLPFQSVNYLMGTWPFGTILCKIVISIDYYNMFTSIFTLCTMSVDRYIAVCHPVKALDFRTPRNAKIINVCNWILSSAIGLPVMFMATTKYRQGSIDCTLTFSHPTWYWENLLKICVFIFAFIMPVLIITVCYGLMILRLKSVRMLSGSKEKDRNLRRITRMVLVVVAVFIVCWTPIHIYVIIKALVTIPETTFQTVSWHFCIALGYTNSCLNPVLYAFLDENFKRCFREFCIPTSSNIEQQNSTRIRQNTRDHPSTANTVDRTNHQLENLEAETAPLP
Target sequence (P41143 whole entry, looked up): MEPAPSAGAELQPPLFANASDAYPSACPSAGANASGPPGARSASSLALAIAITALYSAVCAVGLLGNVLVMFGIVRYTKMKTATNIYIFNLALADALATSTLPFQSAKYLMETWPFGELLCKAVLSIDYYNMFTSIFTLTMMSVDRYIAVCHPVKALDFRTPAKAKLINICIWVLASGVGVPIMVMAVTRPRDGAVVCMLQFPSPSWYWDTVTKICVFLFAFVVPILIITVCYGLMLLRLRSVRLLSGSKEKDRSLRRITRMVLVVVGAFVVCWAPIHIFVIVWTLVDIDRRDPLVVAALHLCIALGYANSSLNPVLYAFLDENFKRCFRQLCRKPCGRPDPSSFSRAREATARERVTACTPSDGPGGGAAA
A number is an active result; i = inactive; nt = no result given; ! = a repeat was not active. In the library only some 2.3% were active in any assay of this set; here they are far more common.

SMILES	MsrA act	MsrA inh	MC4R antagonist	MC4R ag barr	MC4R barr conf	MOR DOR agonist
O=C(NCc1ccco1)c1cc2cc3ccc(Cl)cc3nc2o1	i	i	i	i	nt	nt
O=C(Nc1ccc(C(O)(C(F)(F)F)C(F)(F)F)cc1)c1ccc(Cl)c([N+](=O)[O-])c1	i	i	i	14	15	i
Cc1oc2c(c(C)cc3oc(=O)c(CC(=O)NCCCO)c(C)c32)c1C	i	i	i	i	nt	nt
Cc1ccccc1N(C(=O)Cc1c[nH]c2ccccc12)C(C(=O)NC1CCCCC1)c1ccco1 (stereo not drawn)	i	i	i	21	i	i
Cc1ccc(-c2cc(C(=O)N/N=C/c3c(C)nn(C)c3C)c3ccccc3n2)cc1C	i	i	i	11	9.3	i
C#CCn1c(=NC(=O)c2ccc(Cl)s2)sc2cccc(OC)c21	i	i	i	15.0	i	i
O=C(O)C1CSC(c2coc3ccccc3c2=O)N1 (stereo not drawn)	i	i	i	i	nt	nt
CCOc1cc(N2CCOCC2)c(OCC)cc1NC(=O)CSc1ccccc1C(=O)O	i	i	i	i	nt	nt
O=C(N/N=C/c1ccc(F)cc1)c1cc(-c2ccccn2)nc2ccccc12	i	i	i	16	i	i
O=C(NCc1ccncc1)c1cccc(S(=O)(=O)NCc2ccccc2)c1	i	i	i	i	nt	nt
CC1=CC2=NC(=O)/C(=C\c3cccn3CCOc3cc(C)ccc3C)C(=N)N2O1	i	i	i	14	i	i
O=C1OC(c2ccccc2)(c2ccc(O)cc2)c2ccccc21 (stereo not drawn)	i	i	i	54.8	48.2	i
Cc1nn(CC(=O)NCc2cccc3ccccc23)c(=O)c2ccccc12	i	i	i	19.0	i	i
O=C(c1cccs1)N1N=C(c2ccccc2)CC1c1ccccc1O (stereo not drawn)	i	i	i	13	i	i
N#Cc1c(-c2cccc(Br)c2)cc(-c2cccnc2)nc1N	i	i	i	32.4	i	i
COc1cccc(Nc2nnc(SCN3C(=O)c4ccccc4C3=O)s2)c1	i	i	i	14.5	i	i
COc1ccc(NC(=O)CSc2ccc(-c3cccs3)nn2)c(OC)c1	i	i	i	14	i	i
O=C(Nc1ccccc1)N1CCn2c1nc1ccccc12	i	i	i	i	nt	nt
O=C(COc1cc(Cl)ccc1Cl)Nc1ccc2[nH]c(=O)[nH]c2c1	i	i	i	12	i	i
Cc1cc(C)c(C#N)c(SCC(O)CS(=O)(=O)Cc2ccccc2)n1 (stereo not drawn)	i	i	i	i	nt	nt
CCOC(=O)c1cc(NC(=O)Nc2nccs2)c(C)nc1C	i	i	i	i	nt	nt
COc1cc(OC)cc(-c2c(-c3cccs3)c3cc(-c4ccc(C(N)=O)cc4)ccc3n2C)c1	i	i	i	16.4	10.8	i
Cc1ccccc1NC(=O)CSc1nnc(NC(=O)C2CC2)s1	i	i	i	i	nt	nt
COc1ccc(NC(=O)/C(C#N)=C/c2ccc[nH]2)c(OC)c1	i	i	i	10.5	i	i
CCCCCCOC(=O)CCc1c(C)nc(N)[nH]c1=O	i	i	i	i	nt	nt
SMILES	MsrA act	MsrA inh	MC4R antagonist	MC4R ag barr	MC4R barr conf	MOR DOR agonist
O=c1oc2ccccc2cc1-c1ccc(O)cc1O	i	i	i	i	nt	nt
CN(C)c1ccc(C(=O)OCC(=O)N2CCOCC2)cc1	i	i	i	i	nt	nt
O=[N+]([O-])c1cc(C(F)(F)F)ccc1NCCc1c[nH]c2ccccc12	i	i	i	i	nt	nt
Cc1cc(CSc2ccccc2)ccc1NC(=O)c1ccc(Cl)c([N+](=O)[O-])c1	i	i	i	21.6	i	i
CCCNc1c(NS(=O)(=O)c2ccc(C(C)(C)C)cc2)c(=O)oc2ccccc12	i	i	i	11	i	i
CCCCSc1nc(C)nc2c1c(=O)n(C)c(=O)n2C	i	i	i	i	nt	nt
Cc1cc(C)c2cc(C(=O)N3CCN(c4ncccc4C(F)(F)F)CC3)[nH]c2c1	i	i	i	12	i	i
COC(=O)c1sccc1NC(=O)COc1ccc(F)cc1Cl	i	i	i	10.1	i	i
CCCCc1ccc(N=N/C(C(=O)Nc2ccccc2OC)=C(/C)O)cc1	i	i	i	i	nt	nt
Cc1ccc(NC(=O)O/N=C2\CCCCC2c2ccc([N+](=O)[O-])cc2[N+](=O)[O-])cc1 (stereo not drawn)	i	i	i	i	nt	nt
COc1ccc(OC)c(CN2CCN(C(=O)c3cccc4ccccc34)CC2)c1	i	i	i	i	nt	nt
Cc1ccc(S(=O)(=O)N2CCOCC2)cc1C(=O)OC1CCOC1=O (stereo not drawn)	i	i	i	i	nt	nt
CCOC(=O)c1[nH]c(C)c(/C(C)=N\O)c1C	i	i	i	i	nt	nt
CC/C(=N/Nc1ccccc1)c1cnnc(-c2ccccc2)n1	i	i	i	16	21	i
O=C1/C(=C\c2ccccc2)CN(C(=O)CCN2CCCCC2)C/C1=C/c1ccccc1	i	i	i	i	nt	nt
Cc1ccc(SCC(=O)Nc2ccc(C(=O)Nc3ccc(O)cc3)cc2)cc1	i	i	i	10.8	i	i
Cc1ccsc1/C=N/Nc1nc2ccccc2s1	i	i	i	9.9	i	i
Cn1c(=O)c2c(nc(NCCNC(=O)c3ccco3)n2Cc2ccccc2Cl)n(C)c1=O	i	i	i	i	nt	nt
CCCCCCCCCCn1c2c(c(=N)c3c1CCC3)CCC2	i	i	i	17.4	10.9	19.3
COc1ccc(OC)c(-c2cc(C(=O)NCc3ccc(Cl)cc3)no2)c1	i	i	i	10	i	i
Cc1nc(NC(=O)CSc2nc3cccnc3n2Cc2ccccc2)sc1C	i	i	i	26	i	i
CCN1CCN(Cc2ccc(NC(=O)c3cc(NC(=O)c4cncc(-c5ccc(C#N)cc5)c4)cc(OC)c3)cc2C(F)(F)F)CC1	i	i	i	13!	20	i
O=C(CCl)N(Cc1ccccc1)c1ccccc1	i	i	i	19.7	14.9	18.2
CCOc1cc(/C=C2/C(=N)N3OC(C)=CC3=NC2=O)ccc1OCCOc1ccccc1	i	i	i	14	9.2	i
CN(CC(=O)Nc1c(Cl)cccc1Cl)C(=O)Cn1[nH]c(=O)c2ccccc2c1=O	i	i	i	i	nt	nt
O=C(CSc1ncnc2nc[nH]c12)Nc1nnc(SCc2ccc(Cl)c(Cl)c2)s1	i	i	i	16.2	i	i
O=C(CC1SC(=O)N(Cc2ccccc2)C1=O)Nc1nccs1 (stereo not drawn)	i	i	i	i	nt	nt
O=C(COC(=O)/C=C/c1cccs1)Nc1nc(-c2ccccc2)cs1	i	i	i	32	i	i
